The list is not random: actives were taken first. Their share in the collection is about 1.5%.
CXCR6 inh: CXCR6 (human) receptor inhibition; AID 602244; O00574; 0.36% of 360,000 active; CHO-K1 PathHunter CXCR6 beta-arrestin, luminescence; inhibition, % at 20 µM; in the data active means inhibition above about 34%, passing the limit was not always enough;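 further: antagonist mode with CXCL16 agonist at 10 nM final; 0% = 10 nM CXCL16 with DMSO and 100% = unstimulated wells without agonist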
Target sequence (O00574 whole entry, looked up): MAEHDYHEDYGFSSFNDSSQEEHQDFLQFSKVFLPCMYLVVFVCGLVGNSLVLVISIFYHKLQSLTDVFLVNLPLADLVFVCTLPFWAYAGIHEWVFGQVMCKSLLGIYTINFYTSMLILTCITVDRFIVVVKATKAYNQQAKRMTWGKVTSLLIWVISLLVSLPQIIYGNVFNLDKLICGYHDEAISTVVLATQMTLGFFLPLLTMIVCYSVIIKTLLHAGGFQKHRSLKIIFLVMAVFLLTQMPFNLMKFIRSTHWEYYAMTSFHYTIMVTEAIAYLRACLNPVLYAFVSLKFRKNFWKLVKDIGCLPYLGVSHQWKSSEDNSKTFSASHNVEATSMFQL
APJ agonist: activates the human apelin receptor APJ | P35414 | activation, % at 20 µM | AID 2520 | CHO-K1 APJ PathHunter beta-arrestin, luminescence; 0% DMSO wells, 100% apelin | 0.11% of 330,000 active;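 active means activation more than six SD over the plate average, tested at 20 µM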;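 further: 0% = DMSO alone and 100% = apelin-13 at 10 nM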
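Assay system: CHO-K1 cells stably expressing ProLink-tagged human APJ and arrestin–beta-gal acceptor. Compound dosing: 20 µM single point, 1% DMSO. Times: 16-18 h seeding, 90 min dark compound exposure, 60 min detection. Detection: beta-gal luminescence. Evaluation: APJ–arrestin association signal. Controls: negative DMSO alone, positive Apelin-13 at 10 nM.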
APJ antag: APJ receptor antagonism | 0.32% of 330,000 active | P35414 | AID 2521 | inhibition, % at 20 µM | CHO-K1 APJ beta-arrestin complementation, luminescence;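 active means inhibition above about 40% at 20 µM, limit read from the data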;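 further: cells challenged with 10 nM apelin-13 agonist together with compound; plate controls were apelin-13 plus DMSO wells for no effect and DMSO wells lacking apelin-13 for full effect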
EBI2 block: antagonists of human EBI2 receptor | P32249 | inhibition, % at 5 µM | 0.81% of 360,000 active | EBI2 beta-arrestin recruitment, luminescence, 7a,25-OHC stimulated; in the data active means inhibition above about 38%;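 further: enzyme fragment complementation signal reports receptor beta-arrestin coupling in cells; 0% = agonist plus DMSO wells and 100% = wells without agonist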
CCR6 antag: CCR6 (human) receptor antagonism. P51684. CHO-K1 CCR6 PathHunter beta-arrestin, luminescence, CCL20-stimulated. inhibition, % at 20 µM. 0.49% of 340,000 active;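 active means compounds whose inhibition of the agonist-driven luminescence signal at 20 µM reaches about 50%, limit read from the data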;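 further: cells stimulated with CCL20 at 14 nM final; plate controls were DMSO with CCL20 for no effect and DMSO without agonist for full effect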
APJ antag confirm: confirmation of human APJ apelin receptor antagonists; shares compounds with APJ antag; AID 2766; inhibition, % at 20 µM; 66% of 950 active; APJ beta-arrestin recruitment, luminescence, antagonist mode; in the data active means inhibition above about 50%
Active calls of the source: *.

Screening CCNC(=S)NNc1nnc(-c2ccccc2)c(-c2ccccc2)n1 returned CXCR6 inh 3, APJ agonist -8, APJ antag 49*, EBI2 block 4, CCR6 antag 32 and APJ antag confirm 90*.
Oc1ccc2ccccc2c1N=Nc1ccccn1 was read as CXCR6 inh 41*, APJ agonist -13, APJ antag 75*, EBI2 block 29, CCR6 antag 63* and APJ antag confirm 97*.
Screening CCCCCCCCCCCCCCCC[N+](C)(C)CCN(Cc1ccc(OC)cc1)c1ncccn1 returned CXCR6 inh 5, APJ agonist -14, APJ antag 51*, EBI2 block -5, CCR6 antag 65* and APJ antag confirm 42.
`Cc1ccc(C(=O)CSc2ccc(-c3cccnc3)nn2)cc1` gave CXCR6 inh 4, APJ agonist 1, APJ antag -28, EBI2 block 19 and CCR6 antag -2.
For COc1ccc(-c2[nH]n(-c3ccc([N+](=O)[O-])cc3)c(=O)c2C=NCc2ccc(F)cc2)cc1 the results were CXCR6 inh -4, APJ agonist -3, APJ antag -18, EBI2 block 14 and CCR6 antag 8.
`Cc1ccc(C)c(NC(=S)N/N=C2/CCCCc3ccccc32)c1` gave CXCR6 inh 27, APJ agonist -10, APJ antag 47*, EBI2 block 30, CCR6 antag 34 and APJ antag confirm 84*.
`CSc1ncccc1C(=O)OCC(=O)c1ccccc1` gave CXCR6 inh 2, APJ agonist -4, APJ antag 9, EBI2 block -1 and CCR6 antag 18.
C[C@H](CO)N1C[C@H](C)[C@@H](CN(C)C(=O)CN2CCOCC2)Oc2ncc(-c3cncnc3)cc2C1=O was read as CXCR6 inh 2 and EBI2 block -4.
For COc1ccc(NC(=O)CSc2nnc(-c3ccccn3)n2-c2ccccc2)cc1OC the results were CXCR6 inh -2, APJ agonist 0, APJ antag 41*, EBI2 block -5, CCR6 antag -14 and APJ antag confirm -16.
For O=[N+]([O-])c1cccc(C=NNc2ccccc2)c1 the results were CXCR6 inh 6, EBI2 block -2 and CCR6 antag 25.
`CC(NC(=O)COc1ccccc1)C(=O)OCC(=O)c1cc2ccccc2o1` (configuration not stated) gave CXCR6 inh 44*, APJ agonist -20, APJ antag 55*, EBI2 block 13, CCR6 antag 89* and APJ antag confirm 116*.
Screening CCCn1nc([N+](=O)[O-])c(C(C#N)c2nc3ccccc3s2)c(Cl)c1=O (configuration not stated) returned CXCR6 inh 31, APJ agonist -11, APJ antag 62*, EBI2 block 1, CCR6 antag 50* and APJ antag confirm 66*.
OCC1(CO)CCCC(CO)(CO)C1O was read as CXCR6 inh 2, EBI2 block 0 and CCR6 antag 2.
Screening O=C(NC(=S)Nc1cccnc1)c1ccccc1 returned CXCR6 inh 8, APJ agonist -5, APJ antag 24, EBI2 block 1 and CCR6 antag 34.
COc1ccc(/C=C2\SC(=S)N(Cc3cccnc3)C2=O)cc1C was read as CXCR6 inh 4, APJ agonist -2, APJ antag -38, EBI2 block 13 and CCR6 antag 3.
For Cc1ccc(S(=O)(=O)N2CCOCC2)cc1NC(=O)COC(=O)C1=COCCO1 the results were CXCR6 inh -4, APJ agonist -4, APJ antag 23, EBI2 block -9 and CCR6 antag 0.
Cc1nc(N2CCCCC2)c2c(C)c(C(=O)Nc3ccccc3C(F)(F)F)sc2n1 was read as CXCR6 inh -14, APJ agonist -3, APJ antag 6, EBI2 block 6 and CCR6 antag -5.
Cc1ccccc1-c1cnc(C(O)c2cc(Cl)cc(Cl)c2)[nH]1 (configuration not stated) was read as CXCR6 inh -13 and EBI2 block 16.
`O=C(COC(=O)c1cccnc1)c1ccc(Cl)c(Cl)c1` gave CXCR6 inh 37, APJ agonist -14, APJ antag 85*, EBI2 block 10, CCR6 antag 81* and APJ antag confirm 78*.
`CC(C)NC(=O)c1sc2nc(-c3cccs3)cc(-c3cccs3)c2c1N` gave APJ agonist -17, APJ antag 42*, CCR6 antag 29 and APJ antag confirm 31.
For COc1cc(/C=C2\SC(=S)N(N3CCOCC3)C2=O)ccc1O the results were CXCR6 inh 40*, APJ agonist -6, APJ antag 51*, EBI2 block 21, CCR6 antag 33 and APJ antag confirm 70*.
`Cc1ccc(C(=O)COC(=O)c2cnccn2)cc1[N+](=O)[O-]` gave CXCR6 inh 8, APJ agonist -6, APJ antag 46*, EBI2 block 6, CCR6 antag 28 and APJ antag confirm 65*.
CN(CC(=O)Nc1cccc(F)c1)C(=O)CSc1ccccc1F was read as CXCR6 inh -7, APJ agonist -2, APJ antag 0, EBI2 block -2 and CCR6 antag 6.
`CN(C)c1ccc2nc3ccc(=[N+](C)C)cc-3sc2c1` gave CXCR6 inh 18, APJ agonist -6, APJ antag 45*, EBI2 block 11, CCR6 antag 36 and APJ antag confirm 33.
Cc1ccc(-c2nnc3n2CCCCC3)cc1 was read as CXCR6 inh -2, APJ agonist -2, APJ antag 2, EBI2 block -3 and CCR6 antag -12.
Screening COc1ccc(NC(=O)c2cc(F)cc(F)c2)cc1Cl returned CXCR6 inh -1, APJ agonist 2, APJ antag 11, EBI2 block -5 and CCR6 antag 0.
Screening CN(C(=O)C1CCN(S(=O)(=O)c2cccs2)CC1)c1ccccc1 returned CXCR6 inh 6, APJ agonist 1, APJ antag 7, EBI2 block -3 and CCR6 antag -17.
For CCN1C=C(Cc2cccs2)C2=C(C1)C(c1cccs1)C(C#N)=C(N)O2 (configuration not stated) the results were CXCR6 inh 9, APJ agonist -4, APJ antag 41*, EBI2 block 6, CCR6 antag 32 and APJ antag confirm -14.
Screening COc1cc(NS(=O)(=O)c2ccc(NC(=S)NC(=O)C3CCCC3)cc2)nc(OC)n1 returned CXCR6 inh 5, APJ agonist -2, APJ antag 50*, EBI2 block -3, CCR6 antag -3 and APJ antag confirm 87*.
`CCN(CC)c1ncnc2c1ncn2[C@H]1CN(Cc2ccc(F)cc2)C[C@@H](CO)O1` gave CXCR6 inh -1 and EBI2 block 8.

From PubChem BioAssay
